Results: ChEMBL document CHEMBL2331304, “N1,N3-disubstituted uracils as nonnucleoside inhibitors of HIV-1 reverse transcriptase” (Bioorg Med Chem, 2013)
The source made the active and inactive calls. The calls are words filed in the database; no cut-off is given here.

How the values were obtained:
[1] = tested on: Human alphaherpesvirus 2; experiment: Antiviral activity against Human herpesvirus 2; type: functional, organism-based
How it was run: (§1)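 Confluent HEL, Vero, HeLa or MDCK monolayers (cell type per virus not specified) were inoculated with 100 CCID50 of virus, with a range of compound concentrations. Strains were HSV-1 KOS and TK− ACV-resistant KOS, HSV-2 Lyons and G, and HCMV AD-169 and Davis. Cytopathicity or plaques were scored once complete in untreated infected controls.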

[2] = tested on: Vaccinia virus; experiment: Antiviral activity against Vaccinia virus; type: functional, organism-based; conditions: Orthopoxvirus vaccinia
[3] = tested on: Influenza A virus; experiment: Antiviral activity against Influenza A virus H3N2; type: functional, organism-based
[4] = tested on: Human alphaherpesvirus 3; experiment: Antiviral activity against Varicella zoster virus; type: functional, organism-based
How it was run: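 VZV strain Oka and the TK− strain 07-1 were inoculated at 20 PFU onto confluent cell monolayers in the presence of varying compound concentrations. Plaque formation was recorded once complete in untreated infected controls.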

[5] = tested on: Mammalian orthoreovirus 1; experiment: Antiviral activity against Reovirus 1; type: functional, organism-based
[6] = tested on: MT4; experiment: Cytotoxicity against human MT4 cells after 4 days by MTT assay; type: cell-based; conditions: mt4, 96 h
[7] = tested on: Influenza A virus; experiment: Antiviral activity against Influenza A virus H1N1; type: functional, organism-based
[8] = tested on: Feline coronavirus; experiment: Antiviral activity against Feline coronavirus; type: functional, organism-based
[9] = tested on: Human respirovirus 3; experiment: Antiviral activity against Parainfluenza virus 3; type: functional, organism-based
[10] = tested on: Human immunodeficiency virus 1; experiment: Antiviral activity against HIV1 3B infected in human MT4 cells assessed as inhibition of virus-induced cytopathic effect after 4 days by MTT assay; type: functional, organism-based; conditions: Human immunodeficiency virus 1, 3B, MT4, 96 h
How it was run: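 HIV-1 in MT-4 cells at 1 × 10^5 cells/ml, infected at MOI 0.02 (virus stock titrated as CCID50), then plated immediately onto varying compound concentrations. After 4 days at 37 °C, viable cells counted by MTT.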

[11] = tested on: Influenza B virus; experiment: Antiviral activity against influenza B virus; type: functional, organism-based
[12] = tested on: Coxsackievirus B4; experiment: Antiviral activity against Coxsackievirus B4; type: functional, organism-based
[13] = tested on: Vesicular stomatitis virus; experiment: Antiviral activity against Vesicular stomatitis virus; type: functional, organism-based
[14] = tested on: Human alphaherpesvirus 1; experiment: Antiviral activity against Human herpesvirus 1; type: functional, organism-based; how it was run: as §1
[15] = biological target: Human immunodeficiency virus type 1 reverse transcriptase (Human immunodeficiency virus 1, UniProt Q72547); experiment: Non-competitive inhibition of wild type HIV1 reverse transcriptase p66/p51 after 30 mins by liquid scintillation counting
[16] = tested on: Punta Toro virus; experiment: Antiviral activity against Punta Toro virus; type: functional, organism-based
[17] = tested on: Sindbis virus; experiment: Antiviral activity against Sindbis virus; type: functional, organism-based
[18] = tested on: Respiratory syncytial virus; experiment: Antiviral activity against Respiratory syncytial virus; type: functional, organism-based

SMILES | Activity [1] | Activity [2] | Activity [3] | Activity [4] | Activity [5] | CC50 [6] [µM] | Activity [7] | Activity [8] | Activity [9] | EC50 [10] [µM] | Activity [11] | Activity [12] | Activity [13] | Activity [14] | Ki [15] [µM] | Activity [16] | Activity [17] | Activity [18]
Cc1ccc(OCCn2c(=O)n(Cc3ccccc3)c(=O)c3ccccc32)cc1 | inactive | inactive | inactive | inactive | inactive | 25 | inactive | inactive | inactive | > 25 | inactive | inactive | inactive | inactive | 1 | inactive | inactive | inactive
Cc1ccnc2c1NC(=O)c1cccnc1N2C1CC1 [NEVIRAPINE] |  |  |  |  |  | > 4 |  |  |  | 0.048 |  |  |  |  |  |  |  | 
Cc1ccc(OCCn2ccc(=O)n(Cc3c(C)cc(C)cc3C)c2=O)cc1 | inactive | inactive | inactive | inactive | inactive | 133 | inactive | inactive | inactive | > 133 | inactive | inactive | inactive | inactive | > 100 | inactive | inactive | inactive
Cc1ccc(OCCn2ccc(=O)n(CCc3ccccc3)c2=O)cc1 | inactive | inactive | inactive | inactive | inactive | 129 | inactive | inactive | inactive | > 129 | inactive | inactive | inactive | inactive | 6.5 | inactive | inactive | inactive
O=c1ccn(CCOc2ccc(Cl)cc2)c(=O)n1Cc1ccccc1 | inactive | inactive | inactive | inactive | inactive | 36 | inactive | inactive | inactive | > 36 | inactive | inactive | inactive | inactive | 22 | inactive | inactive | inactive
CC(C)(C)c1ccc(OCCn2ccc(=O)n(Cc3ccccc3)c2=O)cc1 | inactive | inactive | inactive | inactive | inactive | 63 | inactive | inactive | inactive | > 63 | inactive | inactive | inactive | inactive | 15 | inactive | inactive | inactive
Cc1ccc(Cn2c(=O)ccn(CCOc3ccc(C)cc3)c2=O)cc1 | inactive | inactive | inactive | inactive | inactive | 250 | inactive | inactive | inactive | > 250 | inactive | inactive | inactive | inactive | 47 | inactive | inactive | inactive
Cc1ccc(OCCn2ccc(=O)n(Cc3ccccc3C)c2=O)cc1 | inactive | inactive | inactive | inactive | inactive | 46 | inactive | inactive | inactive | > 46 | inactive | inactive | inactive | inactive | > 100 | inactive | inactive | inactive
Cc1cc(C)cc(OCCn2ccc(=O)n(Cc3ccccc3)c2=O)c1 | inactive | inactive | inactive | inactive | inactive | 46 | inactive | inactive | inactive | > 46 | inactive | inactive | inactive | inactive | > 100 | inactive | inactive | inactive
Cc1ccc(OCCn2ccc(=O)n(Cc3ccccc3)c2=O)cc1C | inactive | inactive | inactive | inactive | inactive | 60 | inactive | inactive | inactive | > 60 | inactive | inactive | inactive | inactive | > 100 | inactive | inactive | inactive
Cc1ccc(OCCn2cc(C)c(=O)n(Cc3ccccc3)c2=O)cc1 | inactive | inactive | inactive | inactive | inactive | > 356 | inactive | inactive | inactive | > 356 | inactive | inactive | inactive | inactive | 1 | inactive | inactive | inactive
Cc1ccccc1OCCn1ccc(=O)n(Cc2ccccc2)c1=O | inactive | inactive | inactive | inactive | inactive | 117 | inactive | inactive | inactive | > 117 | inactive | inactive | inactive | inactive | > 100 | inactive | inactive | inactive
